Active and inactive are the calls of the source. No cut-off for these calls is given here.
How the values were obtained:
Rattus norvegicus [1] = species on record: Rattus norvegicus; experiment: Induction of mitochondrial dysfunction in rat liver mitochondria assessed as apoptosis inducing factor release at 10 uM after 15 mins by Western blot analysis in presence of Ca2+; type: functional
Procedure, shortened: (§1)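 Mitochondria (1 mg protein/mL) held 15 min at 20 °C in standard succinate/rotenone medium with or without Ca2+, then centrifuged 13000g, 10 min, 4 °C. Supernatants concentrated, resolved by SDS-PAGE (15% for cyt c, 10% for AIF) and immunoblotted with mouse anti-cyt c or rabbit anti-AIF.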

Rattus norvegicus [2] = species on record: Rattus norvegicus; experiment: Hepatoprotective activity in rat liver mitochondria assessed as inhibition of Ca2+-induced mitochondrial swelling at > 20 uM by spectrophotometric analysis; type: functional
Procedure, shortened: (§2)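 Absorbance change at 540 nm of rat liver mitochondrial suspensions (1 mg protein/mL, 20 °C, succinate/rotenone energized, 250 mM sucrose, 10 mM HEPES pH 7.4, 1 mM phosphate); a fall in absorbance taken as swelling. Ca2+ at 50, 70 or 90 μM as specified, or omitted. Runs repeated at least four times.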

Rattus norvegicus [3] = species on record: Rattus norvegicus; experiment: Induction of mitochondrial dysfunction in rat liver mitochondria assessed as increase in colloid-osmotic swelling at 10 uM by spectrophotometric analysis in presence of 50 uM Ca2+ and AdNT; type: functional
Procedure, shortened: (§3)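 Swelling read as the 540 nm absorbance decrease in succinate-energized rat liver mitochondria (1 mg protein/mL, 20 °C, pH 7.4 sucrose/HEPES medium) with 50 μM Ca2+. Added agents where indicated: 1 μM CsA, 5 μM bongkrekic acid, 1 mM ADP, 2 μM ruthenium red, 10 μM NEM, 1 mM DTE. At least five repeats.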

Rattus norvegicus [4] = species on record: Rattus norvegicus; experiment: Induction of mitochondrial dysfunction in rat liver mitochondria assessed as cytochrome c release at 10 uM after 15 mins by Western blot analysis; type: functional; procedure, shortened: as §1
Rattus norvegicus [5] = species on record: Rattus norvegicus; experiment: Induction of mitochondrial dysfunction in rat liver mitochondria assessed as increase in colloid-osmotic swelling at 10 uM by spectrophotometric analysis in presence of 50 uM Ca2+ and ADP; type: functional; procedure, shortened: as §3
Rattus norvegicus [6] = species on record: Rattus norvegicus; experiment: Induction of mitochondrial dysfunction in rat liver mitochondria assessed as apoptosis inducing factor release at 10 uM after 15 mins by Western blot analysis; type: functional; procedure, shortened: as §1
Rattus norvegicus [7] = species on record: Rattus norvegicus; experiment: Induction of mitochondrial dysfunction in rat liver mitochondria assessed as decrease in membrane potential at 1 uM by spectrophotometric analysis in presence of 50 uM Ca2+; type: functional; details: in the assay text read “TPP+-selective electrode” for “spectrophotometric analysis”, TDE = time-dependent effect
Procedure, shortened: (§4)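 Membrane potential (ΔΨ) derived from TPP+ distribution across the inner membrane, measured with a TPP+-selective electrode. Ca2+ 50 μM where indicated; cyclosporin A 1 μM where indicated.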

Rattus norvegicus [8] = species on record: Rattus norvegicus; experiment: Induction of mitochondrial dysfunction in rat liver mitochondria assessed as initial uptake of Ca2+ per mg protein at 100 uM measured immediately by spectrophotometric analysis; type: functional
Procedure, shortened: (§5)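 Ca2+ movements in rat liver mitochondria (1 mg protein/mL, 20 °C, succinate/rotenone medium) exposed to 70 μM Ca2+; Ca2+ in mitochondrial pellets measured by atomic absorption spectroscopy, uptake expressed per mg protein.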

Rattus norvegicus [9] = species on record: Rattus norvegicus; experiment: Induction of mitochondrial dysfunction in rat liver mitochondria assessed as Ca2+ accumulation at 10 uM after 1 to 2 mins by spectrophotometric analysis; type: functional; procedure, shortened: as §5
Rattus norvegicus [10] = species on record: Rattus norvegicus; experiment: Induction of mitochondrial dysfunction in rat liver mitochondria assessed as rapid accumulation of Ca2+ at 10 uM by spectrophotometric analysis; type: functional
Procedure, shortened: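 Rat liver mitochondria, isolated by differential centrifugation in sucrose/HEPES/EGTA buffer, were incubated at 1 mg protein/mL and 20 °C. Ca2+ content of mitochondrial pellets was measured by atomic absorption spectroscopy.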

Rattus norvegicus [11] = species on record: Rattus norvegicus; experiment: Induction of mitochondrial bioenergetics dysfunction in ADP-stimulated rat liver mitochondria assessed as decrease in oxygen consumption at 10 to 50 uM by using clark electrode; type: functional
Procedure, shortened: (§6)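 Isolated rat liver mitochondria (1 mg protein/mL), 20 °C, sucrose/HEPES pH 7.4 medium with 5 mM succinate plus 1.25 μM rotenone and 1 mM phosphate. O2 uptake followed with a Clark electrode; 300 μM ADP added to start state 3. RCI = V3/V4 (state 3 over state 4 rate). Five experiments.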

Rattus norvegicus [12] = species on record: Rattus norvegicus; experiment: Induction of mitochondrial dysfunction in Ca2+-stimulated rat liver mitochondria assessed as decrease in mitochondrial redox level at 10 uM after 15 mins by absorption spectrophotometric analysis in presence of N-ethylmaleimide; type: functional
Procedure, shortened: (§7)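 Mitochondrial protein thiol oxidation assayed per Santos et al. after 15 min incubation of rat liver mitochondria (1 mg protein/mL, 20 °C, succinate/rotenone standard medium). Results as % reduced thiols, mean ± SD, four independent experiments.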

Rattus norvegicus [13] = species on record: Rattus norvegicus; experiment: Induction of mitochondrial bioenergetics dysfunction in rat liver mitochondria assessed as decrease in respiratory control index at 10 uM by using clark electrode; type: functional; procedure, shortened: as §6
Rattus norvegicus [14] = species on record: Rattus norvegicus; experiment: Induction of mitochondrial bioenergetics dysfunction in rat liver mitochondria assessed as decrease in respiratory control index at 50 uM by using clark electrode; type: functional; procedure, shortened: as §6
Rattus norvegicus [15] = species on record: Rattus norvegicus; experiment: Induction of mitochondrial dysfunction in rat liver mitochondria assessed as increase in colloid-osmotic swelling at 10 uM by spectrophotometric analysis in presence of 50 uM Ca2+; type: functional; procedure, shortened: as §2
Rattus norvegicus [16] = species on record: Rattus norvegicus; experiment: Induction of mitochondrial dysfunction in rat liver mitochondria assessed as increase in mitochondrial swelling at 10 uM by spectrophotometric analysis in presence of 70 uM Ca2+; type: functional; procedure, shortened: as §2
Rattus norvegicus [17] = species on record: Rattus norvegicus; experiment: Induction of mitochondrial dysfunction in rat liver mitochondria assessed as change in membrane potential by spectrophotometric analysis; type: functional
Rattus norvegicus [18] = species on record: Rattus norvegicus; experiment: Induction of mitochondrial dysfunction in Ca2+-stimulated rat liver mitochondria assessed as decrease in mitochondrial redox level at 10 uM after 15 mins by absorption spectrophotometric analysis in presence of Ca2+ transport inhibitor ruthedium red; type: functional; procedure, shortened: as §7
Rattus norvegicus [19] = species on record: Rattus norvegicus; experiment: Hepatoprotective activity in rat liver assessed as increase in mitochondrial membrane potential at 100 uM by spectrophotometric analysis in presence of 50 uM Ca2+; type: functional; details: Mitochondria; procedure, shortened: as §4
Rattus norvegicus [20] = species on record: Rattus norvegicus; experiment: Hepatoprotective activity in rat liver assessed as inhibition of colloid-osmotic mitochondrial swelling at 100 uM by spectrophotometric analysis in presence of 90 uM Ca2+; details: Mitochondria
Rattus norvegicus [21] = species on record: Rattus norvegicus; experiment: Hepatoprotective activity in rat liver mitochondria assessed as change in mitochondrial pyridine nucleotide redox level at 100 uM after 15 mins by fluorometric analysis in presence of Ca2+
Rattus norvegicus [22] = species on record: Rattus norvegicus; experiment: Induction of mitochondrial dysfunction in Ca2+-stimulated rat liver mitochondria assessed as decrease in mitochondrial redox level at 10 uM after 15 mins by absorption spectrophotometric analysis in presence of bongkrekic acid; type: functional; procedure, shortened: as §7
Rattus norvegicus [23] = species on record: Rattus norvegicus; experiment: Induction of mitochondrial dysfunction in rat liver mitochondria assessed as decrease in membrane potential at 100 uM by spectrophotometric analysis in presence of 1 uM MPT inhibitor cyclosporin A; type: functional; procedure, shortened: as §4
Rattus norvegicus [24] = species on record: Rattus norvegicus; experiment: Hepatoprotective activity in rat liver assessed as inhibition of colloid-osmotic mitochondrial swelling at 100 uM by spectrophotometric analysis in presence of 90 uM Ca2+; type: functional; details: Mitochondria; procedure, shortened: as §2
Rattus norvegicus [25] = species on record: Rattus norvegicus; experiment: Induction of mitochondrial dysfunction in rat liver mitochondria assessed as increase in colloid-osmotic swelling at 10 uM by spectrophotometric analysis in presence of 50 uM Ca2+ and dithiothreitol; type: functional; procedure, shortened: as §3
Rattus norvegicus [26] = species on record: Rattus norvegicus; experiment: Induction of mitochondrial dysfunction in rat liver mitochondria assessed as increase in colloid-osmotic swelling at 100 uM by spectrophotometric analysis in presence of 50 uM Ca2+; type: functional; procedure, shortened: as §2

C/C(=C/CC[C@H](C)[C@@H]1CC[C@]2(C)C3=CC[C@H]4C(C)(C)[C@H](O)CC[C@]4(C)[C@H]3CC[C@@]12C)C(=O)O
Activity (Rattus norvegicus [1]): Active
Activity (Rattus norvegicus [2]): Active
Activity (Rattus norvegicus [3]): inactive
Activity (Rattus norvegicus [4]): inactive
Activity (Rattus norvegicus [5]): inactive
Activity (Rattus norvegicus [6]): inactive
Activity (Rattus norvegicus [7]): tde
Activity (Rattus norvegicus [8]): 20 nmol
Activity (Rattus norvegicus [9]): inactive
Activity (Rattus norvegicus [10]): Active
Activity (Rattus norvegicus [11]): Active
Activity (Rattus norvegicus [12]): inactive
Activity (Rattus norvegicus [13]): Active
Activity (Rattus norvegicus [14]): Active
Activity (Rattus norvegicus [15]): Active
Activity (Rattus norvegicus [16]): Active
Activity (Rattus norvegicus [17]): Dose-dependent effect
Activity (Rattus norvegicus [18]): inactive
Activity (Rattus norvegicus [19]): Active
inhibition (Rattus norvegicus [20]): Active
Activity (Rattus norvegicus [21]): Active
Activity (Rattus norvegicus [22]): Active
Activity (Rattus norvegicus [23]): Active
inhibition (Rattus norvegicus [24]): Active
Activity (Rattus norvegicus [25]): inactive
Activity (Rattus norvegicus [26]): Active

— ChEMBL document CHEMBL2034843, “3α-Hydroxymasticadienonic acid as an antiproliferative agent that impairs mitochondrial functions” (J Nat Prod, 2012)
